Measurements from ChEMBL document CHEMBL4400542, “Epidermal Growth Factor Receptor-Targeted Multifunctional Photosensitizers for Bladder Cancer Imaging and Photodynamic Therapy” (J Med Chem, 2019).
Active and inactive are the calls of the source. The calls are words filed in the database; no cut-off is given here.

Key:
T-24 [1] = assay: Photo-activated cytotoxicity against human T24 cells assessed as reduction in cell viability preincubated for 24 hrs followed by 1 J/cm2 light irradiation and measured after 48 hrs formulated with 1% tween 80 solution by MTT assay; assay type: functional, cell-based; details: T-24, light or radiation study
How it was run: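 Cells plated at 10k per well, allowed 24 h to adhere, then PS added in two-fold dilutions from 1 µM top for 24 h. Irradiated at 665 nm, 1.0 J/cm2 at 3.2 mW/cm2. Viability by MTT 48 h after PDT: about 2 h incubation, formazan dissolved in DMSO, absorbance at 570 nm.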

T-24 [2] = assay: Induction of apoptosis in human T24 cells assessed as increase in apoptotic cells at 1 uM in presence of light by Annexin V/propidium iodide-stining based flow cytometry; assay type: functional, cell-based
UMUC3 [3] = assay: Induction of apoptosis in human UM-UC-3 cells assessed as increase in necrotic cells at 1 uM in presence of light by Annexin V/propidium iodide-stining based flow cytometry; assay type: functional, cell-based
UMUC3 [4] = assay: Induction of apoptosis in human UM-UC-3 cells assessed as increase in apoptotic cells at 1 uM in presence of light by Annexin V/propidium iodide-stining based flow cytometry; assay type: functional, cell-based
T-24 [5] = assay: Induction of apoptosis in human T24 cells assessed as increase in necrotic cells at 1 uM in presence of light by Annexin V/propidium iodide-stining based flow cytometry; assay type: functional, cell-based
UMUC3 [6] = assay: Induction of apoptosis in human UM-UC-3 cells assessed as increase in necrotic cells at 100 nM in presence of light by Annexin V/propidium iodide-stining based flow cytometry; assay type: functional, cell-based
UMUC3 [7] = assay: Anti-tumor activity against human UM-UC-3 cells xenografted in SCID mouse assessed as tumor cure at 0.47 umol/kg, iv in presence of 135 J/cm2 light irradiation at 24 hrs post injection and measured at day 60; assay type: functional
How it was run: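 UMUC-3 cells implanted in right flank of SCID mice; at 4–5 mm tumors, PS given i.v. at 0.47 µmol/kg. Tumors exposed to 665 nm light, 135 J/cm2 at 75 mW/cm2, 24 h post-injection. Tumor regrowth monitored daily; mice euthanized at >400 mm3; tumor-free status scored at day 60.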

T-24 [8] = assay: Induction of apoptosis in human T24 cells assessed as increase in apoptotic cells at 100 nM in presence of light by Annexin V/propidium iodide-stining based flow cytometry; assay type: functional, cell-based
UMUC3 [9] = assay: Induction of apoptosis in human UM-UC-3 cells assessed as increase in apoptotic cells at 100 nM in presence of light by Annexin V/propidium iodide-stining based flow cytometry; assay type: functional, cell-based
[10] = Induction of singlet oxygen generation in oxygen-saturated toluene solution at 670 nm assessed as decay rate constant of triplet excited state by femtosecond transient absorption spectroscopy; assay type: functional
[11] = Drug uptake in human T24 cells xenografted in SCID mouse at 0.47 umol/kg formulated with 2% pluronic F-127 solution and measured at 24 hrs post injection by IVIS analysis; assay type: ADME, cell-based, T-24; details: in vivo
How it was run: (§1)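 SCID mice (3/group) bearing UMUC3 or T24 tumors of 4–5 mm injected with PS at 0.47 µmol/kg in Tween80 or Pluronic F-127. Tumor, liver and skin fluorescence followed by IVIS optical imaging (ex 675 nm, em 720) at several time points including 24 h.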

[12] = Induction of singlet oxygen generation in Ar-saturated toluene solution at 670 nm assessed as decay rate constant of triplet excited state by femtosecond transient absorption spectroscopy; assay type: functional
[13] = Induction of singlet oxygen generation in toluene solution in presence of oxygen at 670 nm assessed as decay rate constant of triplet excited state by femtosecond transient absorption spectroscopy; assay type: functional
UMUC3 [14] = assay: Anti-tumor activity against human UM-UC-3 cells xenografted in SCID mouse assessed as tumor necrosis at 0.47 umol/kg, iv in presence of 135 J/cm2 light irradiation at 24 hrs post injection and measured at 72 hrs post light exposure; assay type: functional, organism-based
[15] = Drug uptake in human UM-UC-3 cells xenografted in SCID mouse at 0.47 umol/kg formulated with 2% pluronic F-127 solution and measured at 24 hrs post injection by IVIS analysis; assay type: ADME, cell-based, UMUC3; details: in vivo; how it was run: as §1
[16] = Drug uptake in human UM-UC-3 cells xenografted in SCID mouse at 0.47 umol/kg formulated with 1% tween 80 solution and measured at 24 hrs post injection by IVIS analysis; assay type: ADME, cell-based, UMUC3; details: in vivo; how it was run: as §1
[17] = Induction of singlet oxygen generation in oxygen-free toluene solution at 670 nm assessed as decay rate constant of triplet excited state by femtosecond transient absorption spectroscopy; assay type: functional
[18] = Induction of singlet oxygen generation assessed as energy transfer from the triplet chlorins to oxygen by femtosecond transient absorption spectroscopy; assay type: functional
[19] = Drug uptake in human T24 cells xenografted in SCID mouse at 0.47 umol/kg formulated with 1% tween 80 solution and measured at 24 hrs post injection by IVIS analysis; assay type: ADME, cell-based, T-24; details: in vivo; how it was run: as §1

Row | Drug uptake [11] | Drug uptake [15] | Drug uptake [16] | Drug uptake [19] | Structure (SMILES) | IC50 (T-24 [1]) [nM] | Activity (T-24 [2]) | Activity (UMUC3 [3]) | Activity (UMUC3 [4]) | Activity (T-24 [5]) | Activity (UMUC3 [6]) | Activity (UMUC3 [7]) [%] | Activity (T-24 [8]) | Activity (UMUC3 [9]) | K [10] [×10⁵ /s] | K [12] [×10⁴ /s] | K [13] [×10⁶ /s] | Activity (UMUC3 [14]) | K [17] [×10⁴ /s] | K [18] [×10⁹ /M/s]
1 | – | – | – | – | CCC1=C(C)c2cc3[nH]c(cc4nc(c5c6[nH]c(cc1n2)c(C)c6C(=O)C5)[C@@H](CCC(=O)OC)[C@@H]4C)c(C)c3C(C)OCc1cccc(I)c1 (stereo not given in full) | 73.7 | Active | Active | Active | Active | Active | 20 | inactive | Active | – | – | – | – | – | –
2 | Active | Active | Active | Active | CCC1=C(C)c2cc3[nH]c(cc4nc(c5c6[nH]c(cc1n2)c(C)c6C(=O)C5)[C@@H](CCC(=O)NCc1cccc(I)c1)[C@@H]4C)c(C)c3C(C)OCc1cccc(C#Cc2cccc(Nc3ncnc4cc(OCCOC)c(OCCOC)cc34)c2)c1 (stereo not given in full) | 1030 | – | – | – | – | – | – | – | – | 6.34 | 4.27 | 0.634 | inactive | 4.27 | 3.17
